Assay results collected from several papers.
Lines come from different studies, so protocols differ.
Target: Serine/threonine-protein kinase Sgk3 (SGK3, Homo sapiens, UniProt Q96BR1)
Sequence (Q96BR1 1-496, as in one of the studies): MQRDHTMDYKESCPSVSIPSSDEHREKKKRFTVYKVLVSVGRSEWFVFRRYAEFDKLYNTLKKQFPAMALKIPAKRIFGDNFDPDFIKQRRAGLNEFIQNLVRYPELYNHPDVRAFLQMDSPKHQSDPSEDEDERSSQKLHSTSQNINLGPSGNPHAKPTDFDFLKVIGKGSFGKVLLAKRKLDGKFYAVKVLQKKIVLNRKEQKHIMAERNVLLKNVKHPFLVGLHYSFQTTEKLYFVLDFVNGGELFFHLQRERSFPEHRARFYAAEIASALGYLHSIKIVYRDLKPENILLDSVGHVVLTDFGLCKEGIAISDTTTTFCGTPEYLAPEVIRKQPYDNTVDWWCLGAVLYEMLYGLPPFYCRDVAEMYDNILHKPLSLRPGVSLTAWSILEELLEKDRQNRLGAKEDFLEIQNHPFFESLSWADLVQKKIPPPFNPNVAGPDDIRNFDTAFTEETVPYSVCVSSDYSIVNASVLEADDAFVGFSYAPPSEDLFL

Compound	read-out	technique	tested at	remaining binding [%]
C=CC(=O)N1CCC(C(=O)NCC(=O)N2CCN(c3nc(-c4cnc(N)nc4C(F)F)nc(N4CCOCC4)n3)CC2)CC1	binding	competition with immobilised ligand	1 µM	100
COc1cnc(Nc2cccc(S(N)(=O)=O)c2)nc1N1CCN(c2ccccc2)C(=O)C1	binding	competition with immobilised ligand	1 µM	100
Cc1noc([C@H]2C[C@@H](c3ccc(C(F)(F)F)cc3)CN(C(=O)N3CCS(=O)(=O)C3)C2)n1	cell-free assay	competition with immobilised ligand	1 µM	100
Nc1ncc2c(n1)-c1c([nH]c3ccc(C#CC4CC4)cc13)CCCC2	binding	competition with immobilised ligand	1 µM	100
CNC(=O)[C@@H]1CC[C@@H](n2c(-c3ccc4cnccc4c3)nc3ccc(C(=O)NCc4cccc(C(N)=O)c4)cc32)C1	binding	competition with immobilised ligand	1 µM	82
O=C(NCc1ncc(C(F)(F)F)cc1Cl)c1ccc2c(c1)C1(CCS(=O)(=O)CC1)[C@H](C1CC1)N2S(=O)(=O)c1ccc(F)cc1	cell-free assay	competition with immobilised ligand	1 µM	99
O=C(Nc1c[nH]nc1C(=O)NC1CCNCC1)c1cc(F)cc(F)c1	binding	competition with immobilised ligand	1 µM	100
N[C@@H]1CCN(c2nccc(-c3cnn4ncccc34)n2)C1	binding		1 µM	100
CS(=O)(=O)c1cc(C2(NC(=O)c3cncc4c3cnn4-c3ccc(F)cc3)CC2)ccn1	cell-free assay	competition with immobilised ligand	1 µM	100
F[C@@H]1CCN(c2nccc(-c3cnn4ncccc34)n2)C1	binding		1 µM	89
O=C(NCCCC1CCCCC1)c1ccc(CNC(=O)c2cnn(-c3ccccc3)c2C(F)(F)F)cc1	cell-free assay	competition with immobilised ligand	0.1 µM	92
CN(C)c1nccc(-c2cnn3ncccc23)n1	binding		1 µM	100
O=C(NCCCN1CCOCC1)c1ccc(Nc2nccc(-c3cc4ccccc4s3)n2)cc1	binding	competition with immobilised ligand	1 µM	29
CN(C)c1nccc(-c2cnc3ncccn23)n1	binding		1 µM	79
CCN1CCN(Cc2ccc(C(=O)Nc3ccc(C)c(Oc4ccc5c(c4)CC(=O)N5)c3)cc2C(F)(F)F)CC1	binding	competition with immobilised ligand	1 µM	100
O=C(c1ccc(Nc2ncc(Cl)c(-c3ccc(Cl)s3)n2)cc1)N1CCC(N2CCCC2)CC1	binding	competition with immobilised ligand	1 µM	4.7
c1cnn2ncc(-c3ccnc(N4CCC45COC5)n3)c2c1	binding		1 µM	71
Cc1c(NC(=O)c2cc(C(N)=O)nc3cc(F)ccc23)c(C(F)(F)F)nn1Cc1ccc(C(C)(C)C)cc1	cell-free assay	competition with immobilised ligand	1 µM	94
C[C@@H]1CCN(c2nccc(-c3cnn4ncccc34)n2)C1	binding		1 µM	87
O=C(c1ccc(Nc2nccc(-c3cc4ccccc4s3)n2)cc1)N1CCC(N2CCCC2)CC1	binding	competition with immobilised ligand	1 µM	19
C[C@@]1(Cc2ccc(C#N)cc2)C(=O)N(c2cc(Cl)cc(Cl)c2)c2ncc(C(=O)NC3(c4nc(C5CCC5)no4)CC3)n21	cell-free assay	competition with immobilised ligand	1 µM	100
